Data set [1] is described as follows: Clearance in CD rat at 5 mg/kg. Type of data set: ADME, organism-based. Also on record: dose 5 mg/kg. The settings on record: in vivo. In outline:
(§1)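 Female CD rats, n = 3, given 5 mpk. The HCl salt in saline served as both the oral and the iv formulation. Values are mean ± SD.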

The nature of data set [2]: Half life in CD rat at 5 mg/kg. Type of data set: ADME, organism-based. Also on record: dose 5 mg/kg. The settings on record: in vivo. Put shortly: as §1
A short description of data set [3]: AUC ( 0 to t) in CD rat at 5 mg/kg. Type of data set: ADME, organism-based. Set-up: dose 5 mg/kg. The settings on record: plasma. Put shortly:
as §1

The nature of data set [4]: Tmax in CD rat at 5 mg/kg. Type of data set: ADME, organism-based. Set-up: dose 5 mg/kg. The settings on record: in vivo. In outline: as §1
Data set [5] can be described thus: Drug uptake in C57BL6 mouse muscle at 10 mg/kg, po after 24 hrs. Type of data set: ADME, organism-based, Muscle tissue. Also on record: dose 10 mg/kg, route oral. To be noted: read-out: Drug uptake. In outline:
(§2)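 Male C57BL6 mice, n = 3, given a single oral dose of 10 mpk. Compound levels in tissue or plasma were measured 24 h after the dose. Values are mean ± SD.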

Data set [6] in a line: Volume of distribution at steady state in CD rat at 5 mg/Kg. Format: ADME, organism-based. The settings on record: in vivo, read-out: Vdss. Put shortly: as §1
A short description of data set [7]: Plasma concentration in C57BL6 mouse at 10 mg/kg, po after 24 hrs. Type of data set: ADME, organism-based. Also on record: dose 10 mg/kg, route oral. Put shortly:
as §2

The nature of data set [8]: Drug uptake in C57BL6 mouse liver at 10 mg/kg, po after 24 hrs. Type of data set: ADME, organism-based. Also on record: dose 10 mg/kg, route oral. To be noted: read-out: Drug uptake. Put shortly:
as §2

The nature of data set [9]: Cmax in CD rat at 5 mg/kg. Also on record: dose 5 mg/kg. Format: ADME, organism-based. To be noted: in vivo. In outline:
as §1

The nature of data set [10]: Drug uptake in C57BL6 mouse Fat at 10 mg/kg, po after 24 hrs. Set-up: dose 10 mg/kg, route oral. Format: ADME, organism-based. The settings on record: fat (adipose tissue), read-out: Drug uptake. Put shortly:
as §2

Data set [11] can be described thus: Oral bioavailability in CD rat at 5 mg/Kg. To be noted: in vivo. Type of data set: ADME, organism-based. In outline:
as §1

Data set [12] in a line: Metabolic stability in mouse liver microsome assessed as compound conversion at 15 uM after 30 mins. Format: ADME. To be noted: liver microsomes, read-out: Drug metabolism. For orientation: Liver microsomes are a subcellular fraction often used to study metabolism.
A short description of data set [13]: Plasma concentration in mouse at 100 mg/kg, po after 4 hrs. Type of data set: ADME, organism-based. Also on record: dose 100 mg/kg, route oral. Put shortly: (§3)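 Female nude mice (n = 3) given 100 mpk orally. Plasma compound levels measured 1 and 4 h after dosing, reported as mean ± SD.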
A short description of data set [14]: Plasma concentration in mouse at 100 mg/kg, po after 1 hr. Format: ADME, organism-based. Also on record: dose 100 mg/kg, route oral. Put shortly: as §3

One may read the clearance as the volume of plasma or blood freed of the substance per unit of time. A high value points to efficient removal. The half-life is how long it takes for the measured level to halve. Read a low half-life as rapid decline. The term AUC(0-t) denotes exposure summed from dosing to a finite time, without extrapolation to infinity. Low readings indicate low exposure, high ones high exposure. Usually Tmax stands for the time at which the peak concentration occurs. As usually defined, the Cmax is the highest concentration seen after dosing. For orientation: bioavailability means dose-corrected exposure relative to a reference, in per cent.

The compound `Cl.NC1C[C@H]2CC[C@@H](C1)N2C(=O)[C@H](Cc1ccc(Br)cc1)NC(=O)C1(c2ccc(OC(F)(F)F)cc2)CC1` (stereo partly drawn) had a clearance in data set [1] of 9.58 mL/min/kg. Further, in data set [2], the half-life was 25.3 h. Further, the AUC(0-t) in data set [3] is 5.8 µM·h. Besides, the time to peak (Tmax) in data set [4] was 8 h. The concentration at 24 h stood at 1800 nM in data set [5], 500 nM in data set [7], 5900 nM in data set [8] and 800 nM in data set [10]. In [6], the Vd was found to be 19.3 L/kg. In addition, in data set [9], the concentration peaked (Cmax) at 300 nM. The same compound came in with a bioavailability in [11] of 88.1%.

Take `O=C([C@H](Cc1ccc(Br)cc1)NC(=O)C1(c2ccc(Cl)cc2Cl)CC1)N1CCC(O)CC1`: the metabolised at 0.5 h, 15 µM in data set [12] amounted to 30%. As to `NC1CCN(C(=O)[C@H](Cc2ccc(Br)cc2)NC(=O)C2(c3ccc(Cl)cc3Cl)CC2)CC1`, in [12], the metabolised at 0.5 h, 15 µM worked out at 50%. On the same count and under the same terms, as for `NC1CCCC(NC(=O)[C@H](Cc2ccc(Cl)cc2Cl)NC(=O)C2(c3ccc(Cl)cc3Cl)CC2)C1` (stereo partly drawn), the figure is 10%; as for `NC1C[C@H]2CC[C@@H](C1)N2C(=O)[C@H](Cc1ccc(Cl)cc1Cl)NC(=O)C1(c2ccc(Cl)cc2Cl)CC1` (stereo partly drawn), 20%; as for `NC1C[C@H]2CC[C@@H](C1)N2C(=O)[C@H](Cc1ccc(Br)cc1)NC(=O)C1(c2ccc(Cl)cc2Cl)CC1` (stereo partly drawn), 20%. With `NC1C[C@H]2CC[C@@H](C1)N2C(=O)[C@H](Cc1ccc(Cl)cc1Cl)NC(=O)C1(c2ccc(OC(F)(F)F)cc2)CC1` (stereo partly drawn), the metabolised at 0.5 h, 15 µM in data set [12] was determined as 8%.

For the compound `NC1C[C@H]2CC[C@@H](C1)N2C(=O)[C@H](Cc1ccc(Br)cc1)NC(=O)C1(c2ccc(OC(F)(F)F)cc2)CC1` (stereo partly drawn), the metabolised at 0.5 h, 15 µM in [12] is 7%. Regarding `CN1CCN(C(=O)[C@H](Cc2c[nH]c3ccccc23)NC(=O)C2(c3ccc(Cl)cc3Cl)CC2)CC1`, the concentration at 4 h in data set [13] worked out at 700 nM. Besides, the concentration at 1 h in [14] turned out to be 900 nM. In addition, in data set [12], the metabolised at 0.5 h, 15 µM was determined as 90%. Consider `CN1CCN(C(=O)[C@H](COCc2ccccc2)NC(=O)C2(c3ccc(Cl)cc3Cl)CC2)CC1`, for which the metabolised at 0.5 h, 15 µM in data set [12] turned out to be 50%. Still for that read-out and setting: as for `CN1CCN(C(=O)[C@H](Cc2ccccc2)NC(=O)C2(c3ccc(Cl)cc3Cl)CC2)CC1`, the figure is 80%.

For `CN1CCN(C(=O)[C@H](Cc2ccc(Cl)cc2Cl)NC(=O)C2(c3ccc(Cl)cc3Cl)CC2)CC1`, the concentration at 4 h in data set [13] was 5800 nM. The same compound had a concentration at 1 h in data set [14] of 4200 nM. Further, the metabolised at 0.5 h, 15 µM in data set [12] stood at 80%.

Turning to `CN1CCN(C(=O)[C@H](Cc2ccc(Cl)cc2)NC(=O)C2(c3ccc(Cl)cc3Cl)CC2)CC1`, the metabolised at 0.5 h, 15 µM in [12] came out at 73%. For `CN1CCN(C(=O)[C@H](Cc2ccc(Br)cc2)NC(=O)C2(c3ccc(Cl)cc3Cl)CC2)CC1`, the metabolised at 0.5 h, 15 µM in data set [12] worked out at 90%. As to `O=C([C@H](Cc1ccc(Cl)cc1Cl)NC(=O)C1(c2ccc(Cl)cc2Cl)CC1)N1CCNCC1`, the metabolised at 0.5 h, 15 µM in data set [12] was 10%. Take `C[C@@H]1CN(C(=O)[C@H](Cc2ccc(Cl)cc2Cl)NC(=O)C2(c3ccc(Cl)cc3Cl)CC2)CCN1`: the metabolised at 0.5 h, 15 µM in [12] came to 30%. As for `C[C@H]1CN(C(=O)[C@H](Cc2ccc(Cl)cc2Cl)NC(=O)C2(c3ccc(Cl)cc3Cl)CC2)CCN1`, in [12], the metabolised at 0.5 h, 15 µM worked out at 40%. Take `CN(C)CCN(C)C(=O)[C@H](Cc1ccc(Cl)cc1Cl)NC(=O)C1(c2ccc(Cl)cc2Cl)CC1`: the metabolised at 0.5 h, 15 µM in data set [12] came to 70%.

As to `CN(C)CCN(C)C(=O)[C@H](Cc1ccc(Br)cc1)NC(=O)C1(c2ccc(Cl)cc2Cl)CC1`, the metabolised at 0.5 h, 15 µM in data set [12] was 90%.

Values taken from ChEMBL document CHEMBL2163189, “Discovery and characterization of an inhibitor of glucosylceramide synthase” (J Med Chem, 2012).
